# STAT3 blocker: IL-6 driven STAT3 reporter inhibitors, primary screen, U3A cells, luciferase, luminescence, MLSCN library | AID 862, 2007 | inhibition, % at 5.5 µM | IL-6 STAT3-luciferase reporter; host cell line lacks STAT1 | 0.89% of 190,000 active;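 active = inhibition above the mean inhibition across all screened compounds plus 3 SD, cut at about 44% in these data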;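 note: 0% = DMSO only wells and 100% = 100 µM nifuroxazide control wells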
# STAT1 blocker: STAT1 signaling inhibitors, primary screen, cell-based, HTS, luciferase reporter; NIH 3T3 STAT1-luciferase reporter, IFN-gamma, luminescence; inhibition, % at 5.5 µM; 0.35% of 200,000 active; AID 920, 2007;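 active = inhibition above a set limit, the mean inhibition across all tested compounds plus 3 SD, cut at about 34% in these data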;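 note: 0% = IFN-gamma with DMSO and 100% = IFN-gamma with 300 µM nifuroxazide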
# APP 5'UTR act: activators of APP 5'UTR luciferase reporter, primary screen, SH-SY5Y cells | SH-SY5Y APP 5'UTR luciferase reporter, luminescence; zero percent = DMSO vehicle wells | activation, % at 2 µM | 1% of 190,000 active | AID 1276, 2008;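 active = activation above a set limit, based on mean plus 3 SD of controls, cut at about 140% in these data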
# STAT1 act-1: STAT1 signaling activators, primary screen, cell-based, HTS, luciferase reporter. NIH 3T3 STAT1-luciferase reporter, IFN-gamma, luminescence; 100% = IFN-gamma alone, no compound. activation (% of control), % at 5.5 µM. 2.6% of 200,000 active. AID 932, 2007;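 active = activation above the screen-wide mean activation plus 3 SD, cut at about 130% in these data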;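 note: raw ratio to IFN-gamma control signal so 100% means no change and 0% no light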
# NF-kB neuron act: activators of NF-kB expression in neurons, primary screen, cell-based, HTS | human neuronal cells, NF-kB reporter expression; stronger effect = higher value | fold change at 12.5 µM | AID 1239, 2008 | 1.6% of 190,000 active; in the data active = fold change above about 3.3
# STAT3 act-1: IL-6 driven STAT3 reporter potentiators, primary screen, U3A cells, luciferase, luminescence, MLSCN library; IL-6 STAT3-luciferase reporter; 100% = signal with IL-6 EC80 alone; activation (% of control), % at 5.6 µM; 0.91% of 190,000 active;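 active = activation above the screen-wide mean of compound activation plus 3 SD, cut at about 130% in these data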;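 note: 0% = background luminescence of wells with medium and substrate only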
#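 System – human U3A cells carrying STAT3-luciferase construct · Probe or stimulus – Interleukin-6, 33 ng/mL · Schedule – compound 1 h, then IL-6 6 h at 37 °C · Signal – luminescence from STAT3-driven luciferase reporter · Evaluation – percent of IL-6-only median luminescence · Benchmarks – IL-6-only high control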
# STAT3 act-2: STAT3 reporter potentiators, retest of hits, confirmation, U3A cells, luciferase, luminescence; shares compounds with STAT3 act-1; 64% of 1,200 active; potentiation (% of control), % at 5.7 µM; IL-6 potentiation; U3A cells lack STAT1; 100 means same as IL-6 alone;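 active = percent activation of the STAT3 luciferase reporter above a set limit taken from the earlier primary screen, cut at about 130% in these data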;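 note: 0% = background signal of medium plus substrate and 100% = median of IL-6 with DMSO wells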
# NFkB act STAT3ct: NF-kB reporter activators in human cells, counter-screen for STAT3 activator project. 11% of 1,200 active. NF-kappaB reporter activation. shares compounds with STAT3 act-1. activation (% of control), % at 5.7 µM; in the data active = activation above about 120%;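 note: reporter induced by TNF-alpha stimulation; 100% = median of stimulated DMSO wells and 0% = no signal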
# STAT1 act-2: STAT1 reporter activators, IFN-gamma induced, counter-screen for STAT3 activator project, cell-based, NIH 3T3, luciferase luminescence | 13% of 1,200 active | AID 1318, 2008 | NIH 3T3 STAT1-luciferase reporter | activation (% of control), % at 5.7 µM | shares compounds with STAT3 act-1;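 active = activation above the solvent-only control well mean plus 3 SD, set per screening run, cut at about 120% in these data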;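 note: 100% = IFN-gamma with DMSO median signal so 100% means no change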
# * = called active by the depositor; . = no result shown. A selection: hits, their analogues and other compounds. The true share with any hit is near 4.9%.
SMILES,STAT3 blocker,STAT1 blocker,APP 5'UTR act,STAT1 act-1,NF-kB neuron act,STAT3 act-1,STAT3 act-2,NFkB act STAT3ct,STAT1 act-2
Cc1cccc(/C=N/NC(=O)C(C)Nc2cccc3ccccc23)n1 (stereo not drawn),-75,-1,14,107,2.3,164*,139*,94,97
Cc1ccc2[nH]c(C)c(/C=N/Nc3nc4ccccc4s3)c2c1,-40,-7,90,106,0.72,139*,134*,104,101
Cc1cccc(/C(N)=N/OC(=O)COc2ccc(Cl)cc2)c1,10,-16,9,115,1.4,95,.,.,.
O=C(CN(c1ccc(F)cc1)S(=O)(=O)c1ccc2c(c1)OCCO2)Nc1ccccc1,0,6,1,94,1.1,103,.,.,.
CCCOc1ccc(-c2cc(C(F)(F)F)c(C#N)c(SCC(=O)O)n2)cc1,-1,-4,-10,102,1.4,105,.,.,.
COC(=O)c1sccc1NC(=O)c1cc2c(s1)CCCC2,-79,-11,-1,109,1.3,170*,146*,110,109
O=C(c1cc2ccccc2c(=O)o1)N1CCCCCC1,-1,-17,30,116,1.1,100,.,.,.
O=C(O)C(Cc1c[nH]c2ccccc12)N1Cc2ccccc2C1=O (stereo not drawn),-44,-12,-9,110,.,143*,137*,114,114
Cn1cccc1/C=N/NC(=O)C12CC3CC(CC(C3)C1)C2,-6,-8,6,107,1.2,105,.,.,.
COc1ccc(-c2cc(C(=O)Nc3ccccc3SC)no2)cc1OC,21,3,12,97,1.2,86,.,.,.
Cc1ccc2nc(C(=O)O)c(C(=O)O)nc2c1,-2,-1,2,101,0.94,102,.,.,.
CC1=CN2C(=N)/C(=C/c3ccc(Sc4ccc(C)cc4)o3)C(=O)N=C2S1,-10,-8,-13,107,1.4,109,.,.,.
COc1ccc2c(C)cc(SCC(=O)Nc3cccnc3Cl)nc2c1,-18,13,3,87,1.2,120,.,.,.
CCOc1ccc(N2C(=O)C3C(c4ccccc4F)NN(C(=O)c4ccc(C)cc4)C3C2=O)cc1 (stereo not drawn),-4,2,4,98,1.1,104,.,.,.
Cc1cc(N/N=C2\CC(C)CC(C)(C)C2)nc2ccccc12 (stereo not drawn),-2,-4,37,105,1.1,106,.,.,.
Cc1cccc2nc(CSc3nc4[nH]ncc4c(=O)n3-c3ccccc3Cl)cc(=O)n12,-30,23,5,79,0.62,136*,152*,96,88
COc1ccc(OC)c(NC(=O)c2[nH]c(C)c(C(C)=O)c2C)c1,-55,-2,-3,101,0.9,151*,152*,106,104
N#C/C(=C\c1ccc(Cl)c([N+](=O)[O-])c1)c1ccccn1,16,2,42,97,1.2,90,.,.,.
N#Cc1ccc(-c2ccccc2)nc1SCC(=O)c1cccc(Cl)c1,21,-3,-9,103,1.1,91,.,.,.
Cc1cccc(-c2nnc(SCc3ccccc3)o2)c1,8,-18,45,117,2.2,96,.,.,.
CSc1nnc(-c2ccccc2SC)o1,18,2,8,97,1.3,86,.,.,.
CCn1cnc2cc(NCc3ccc(N(C)C)cc3)ccc21,1,-26,46,122,0.51,107,.,.,.
Cc1ccc(NC(=S)Nc2cccc3cnccc23)cc1,-40,5,-10,95,1.4,137*,143*,97,98
COc1ccc(-c2noc(-c3cccc(Cl)c3)n2)cc1OC,12,-16,52,114,2,93,.,.,.
Cn1ccnc1Sc1ccc(/C=N/NC(=O)c2ccccc2O)cc1[N+](=O)[O-],-63,2,5,98,1,149*,177*,116,124*
SMILES,STAT3 blocker,STAT1 blocker,APP 5'UTR act,STAT1 act-1,NF-kB neuron act,STAT3 act-1,STAT3 act-2,NFkB act STAT3ct,STAT1 act-2
CC(C)=C1C2C=CC1C(C(=O)Nc1cccc(C)c1)C2C(=O)O (stereo not drawn),-65,4,-2,96,0.78,160*,145*,100,97
CCC(Sc1nc(N)cc(=O)[nH]1)C(=O)Nc1cc(C)on1 (stereo not drawn),-1,3,23,95,0.88,104,.,.,.
O=C(CN1CCN(Cc2ccccc2)CC1)c1c[nH]c2ccccc12,-42,3,-11,97,1,138*,123,100,98
O=C(Nc1nnc(CC(=O)N2CCOCC2)s1)c1cccs1,-53,1,-6,96,1.2,147*,98,106,106
Fc1ccccc1C1c2[nH]c3ccccc3c2CCN1Cc1cccn1-c1ncccn1 (stereo not drawn),-32,-11,11,108,1.2,133,.,.,.
COc1ccccc1N(C(C)=O)c1nc(C)cc(C)c1C#N,-75,12,-9,89,1.3,165*,152*,101,100
CCn1c(NC(=O)c2cccs2)nc2ccccc21,-45,-6,8,106,2.1,146*,131,106,107
O=C(c1ccco1)n1nc(-c2cccnc2)nc1NCc1ccco1,-11,-6,27,104,1.2,110,.,.,.
CC(=O)Nc1cc(C)nn1-c1nc2ccccc2s1,-44,-16,73,116,0.4,148*,181*,122*,144*
CCc1nc2c(c(=O)c3ccccc3n2C)c(=O)n1CCc1ccc(OC)cc1,-52,-11,-12,110,0.61,144*,202*,92,113
COC(=O)c1[nH]c2ccccc2c1NC(=O)Oc1ccccc1,-58,3,11,97,1.2,159*,160*,111,115
Cc1ccc2nc3c(nc2c1)-c1ccccc1C3=O,-90,-15,1,109,2,174*,159*,116,129*
Cc1cc(C)c(C)c(S(=O)(=O)N2CCN(CC(=O)NC(=O)NCc3ccccc3)CC2)c1C,0,-3,4,103,0.98,103,.,.,.
Cc1cc(C=C2C(=O)c3ccccc3C2=O)c(C)n1-c1ccc(C(=O)O)cc1,8,-6,-2,104,0.98,98,.,.,.
